Measurements reported in ChEMBL document CHEMBL3745673, “Synthesis, antimycobacterial screening and ligand-based molecular docking studies on novel pyrrole derivatives bearing pyrazoline, isoxazole and phenyl thiourea moieties” (Eur J Med Chem, 2016).
≈ marks a conversion by molar mass, not a printed value. Calls of active or inactive are those of the source. No cut-off for these calls is given here.

Experiments:
Escherichia coli = assay: Antibacterial activity against Escherichia coli after 18 hrs by broth microdilution method; type: functional
Method in brief: (§1)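 Broth microdilution; compounds dissolved in DMSO (10 mg in 1 mL), serially diluted in Mueller-Hinton medium to 0.2–100 µg/mL. MIC taken as lowest concentration giving no visible growth. DMSO solvent control at matching dilutions.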

Staphylococcus aureus = assay: Antibacterial activity against Staphylococcus aureus after 18 hrs by broth microdilution method; type: functional; method in brief: as §1
[1] = system: Mycobacterium tuberculosis; assay: Inhibition of Mycobacterium tuberculosis His6-tagged InhA expressed in Escherichia coli BL21 using trans-2-dodecenoyl-coA as substrate at 50 uM

SMILES	MIC (Escherichia coli) [µg/mL]	MIC (Staphylococcus aureus) [µg/mL]	inhibition [1]
Brc1ccccc1-c1cc(-c2ccc(-n3cccc3)cc2)on1	50 (≈ 137 µM)	50 (≈ 137 µM)	–
O=C(/C=C/c1ccco1)c1ccc(-n2cccc2)cc1	25 (≈ 95 µM)	25 (≈ 95 µM)	–
CC(=O)N1N=C(c2ccc(-n3cccc3)cc2)CC1c1ccc(Cl)cc1Cl (configuration not stated)	25 (≈ 62.8 µM)	50 (≈ 126 µM)	–
Clc1cccc(Cl)c1-c1cc(-c2ccc(-n3cccc3)cc2)on1	50 (≈ 141 µM)	25 (≈ 70.4 µM)	–
O=C(/C=C/c1ccc(Cl)cc1Cl)c1ccc(-n2cccc2)cc1	50 (≈ 146 µM)	50 (≈ 146 µM)	–
Brc1cccc(-c2cc(-c3ccc(-n4cccc4)cc3)on2)c1	25 (≈ 68.5 µM)	25 (≈ 68.5 µM)	–
O=C(/C=C/c1ccccc1Cl)c1ccc(-n2cccc2)cc1	50 (≈ 162 µM)	25 (≈ 81.2 µM)	–
CC(=O)N1N=C(c2ccc(-n3cccc3)cc2)CC1c1ccc(Cl)cc1 (configuration not stated)	50 (≈ 137 µM)	25 (≈ 68.7 µM)	–
CC(=O)N1N=C(c2ccc(-n3cccc3)cc2)CC1c1ccccc1Br (configuration not stated)	50 (≈ 122 µM)	100 (≈ 245 µM)	–
Cc1ccc(C)n1-c1ccccc1NC(=S)Nc1ccccc1	0.2 (≈ 0.622 µM)	0.8 (≈ 2.49 µM)	–
COc1cccc(C2CC(c3ccc(-n4cccc4)cc3)=NN2C(C)=O)c1 (configuration not stated)	50 (≈ 139 µM)	25 (≈ 69.6 µM)	–
c1ccc(-c2cc(-c3ccc(-n4cccc4)cc3)on2)cc1	25 (≈ 87.3 µM)	50 (≈ 175 µM)	–
O=C(/C=C/c1ccccc1)c1ccc(-n2cccc2)cc1	25 (≈ 91.5 µM)	25 (≈ 91.5 µM)	–
CC(=O)N1N=C(c2ccc(-n3cccc3)cc2)CC1c1ccc(F)cc1 (configuration not stated)	12.5 (≈ 36 µM)	12.5 (≈ 36 µM)	–
COc1cccc(/C=C/C(=O)c2ccc(-n3cccc3)cc2)c1	12.5 (≈ 41.2 µM)	25 (≈ 82.4 µM)	–
CC(=O)N1N=C(c2ccc(-n3cccc3)cc2)CC1c1cccc(Cl)c1Cl (configuration not stated)	50 (≈ 126 µM)	25 (≈ 62.8 µM)	–
O=C(O)c1cn(C2CC2)c2cc(N3CCNCC3)c(F)cc2c1=O [CIPROFLOXACIN]	–	0.15 (≈ 0.453 µM)	–
O=C(/C=C/c1cccc(Oc2ccccc2)c1)c1ccc(-n2cccc2)cc1	50 (≈ 137 µM)	50 (≈ 137 µM)	–
CC(=O)N1N=C(c2ccc(-n3cccc3)cc2)CC1c1ccc(C)cc1 (configuration not stated)	12.5 (≈ 36.4 µM)	25 (≈ 72.8 µM)	–

SMILES	MIC (Escherichia coli) [µg/mL]	MIC (Staphylococcus aureus) [µg/mL]	inhibition [1]
Cc1ccc(C)n1-c1ccccc1NC(=S)Nc1ccc(Cl)c(Cl)c1	0.2 (≈ 0.512 µM)	0.2 (≈ 0.512 µM)	13%
Clc1ccccc1-c1cc(-c2ccc(-n3cccc3)cc2)on1	50 (≈ 156 µM)	50 (≈ 156 µM)	–
O=C(/C=C/c1ccc(Cl)cc1)c1ccc(-n2cccc2)cc1	50 (≈ 162 µM)	50 (≈ 162 µM)	–
COc1ccc(-c2cc(-c3ccc(-n4cccc4)cc3)on2)cc1OC	25 (≈ 72.2 µM)	25 (≈ 72.2 µM)	–
COc1ccc(C2CC(c3ccc(-n4cccc4)cc3)=NN2C(C)=O)c(OC)c1 (configuration not stated)	12.5 (≈ 32.1 µM)	25 (≈ 64.2 µM)	–
O=C(/C=C/c1ccc(F)cc1)c1ccc(-n2cccc2)cc1	12.5 (≈ 42.9 µM)	25 (≈ 85.8 µM)	–
CC(=O)N1N=C(c2ccc(-n3cccc3)cc2)CC1c1ccccc1Cl (configuration not stated)	25 (≈ 68.7 µM)	50 (≈ 137 µM)	–
Cc1ccc(C)n1-c1ccccc1NC(=S)Nc1ccc(Cl)cc1	0.2 (≈ 0.562 µM)	0.2 (≈ 0.562 µM)	inactive
CC(=O)N1N=C(c2ccc(-n3cccc3)cc2)CC1c1c(Cl)cccc1Cl (configuration not stated)	50 (≈ 126 µM)	25 (≈ 62.8 µM)	–
O=C(/C=C/c1cccc(Cl)c1Cl)c1ccc(-n2cccc2)cc1	50 (≈ 146 µM)	25 (≈ 73.1 µM)	–
O=C(/C=C/c1c(Cl)cccc1Cl)c1ccc(-n2cccc2)cc1	50 (≈ 146 µM)	25 (≈ 73.1 µM)	–
CCn1cc(C(=O)O)c(=O)c2cc(F)c(N3CCNCC3)cc21 [NORFLOXACIN]	4 (≈ 12.5 µM)	2.02 (≈ 6.33 µM)	–
Oc1cc(Cl)ccc1Oc1ccc(Cl)cc1Cl	–	–	> 99%
Clc1ccc(-c2cc(-c3ccc(-n4cccc4)cc3)on2)c(Cl)c1	50 (≈ 141 µM)	25 (≈ 70.4 µM)	–
CC(=O)N1N=C(c2ccc(-n3cccc3)cc2)CC1c1cccc(Oc2ccccc2)c1 (configuration not stated)	50 (≈ 119 µM)	100 (≈ 237 µM)	–
Cc1ccc(NC(=S)Nc2ccccc2-n2c(C)ccc2C)cc1	6.25 (≈ 18.6 µM)	0.4 (≈ 1.19 µM)	–
COc1ccc(C2CC(c3ccc(-n4cccc4)cc3)=NN2C(C)=O)cc1OC (configuration not stated)	12.5 (≈ 32.1 µM)	25 (≈ 64.2 µM)	–
Clc1cccc(-c2cc(-c3ccc(-n4cccc4)cc3)on2)c1Cl	25 (≈ 70.4 µM)	50 (≈ 141 µM)	–
Cc1ccc(C)n1-c1ccccc1NC(=S)Nc1ccccc1Br	0.8 (≈ 2 µM)	1.6 (≈ 4 µM)	–

SMILES	MIC (Escherichia coli) [µg/mL]	MIC (Staphylococcus aureus) [µg/mL]	inhibition [1]
O=C(/C=C/c1ccccc1Br)c1ccc(-n2cccc2)cc1	25 (≈ 71 µM)	50 (≈ 142 µM)	–
CC(=O)N1N=C(c2ccc(-n3cccc3)cc2)CC1c1ccco1 (configuration not stated)	100 (≈ 313 µM)	50 (≈ 157 µM)	–
Cc1ccc(C)n1-c1ccccc1NC(=S)Nc1cccc(Cl)c1	0.4 (≈ 1.12 µM)	0.2 (≈ 0.562 µM)	–
Cc1ccc(C)n1-c1ccccc1NC(=S)Nc1cccc(Br)c1	0.2 (≈ 0.5 µM)	0.2 (≈ 0.5 µM)	–
CC(=O)N1N=C(c2ccc(-n3cccc3)cc2)CC1c1ccccc1 (configuration not stated)	50 (≈ 152 µM)	50 (≈ 152 µM)	–
Fc1ccc(-c2cc(-c3ccc(-n4cccc4)cc3)on2)cc1	12.5 (≈ 41.1 µM)	25 (≈ 82.1 µM)	–
COc1ccc(/C=C/C(=O)c2ccc(-n3cccc3)cc2)cc1OC	12.5 (≈ 37.5 µM)	12.5 (≈ 37.5 µM)	–
CC(=O)N1N=C(c2ccc(-n3cccc3)cc2)CC1c1cccc(Br)c1 (configuration not stated)	25 (≈ 61.2 µM)	50 (≈ 122 µM)	–
c1ccc(Oc2cccc(-c3cc(-c4ccc(-n5cccc5)cc4)on3)c2)cc1	50 (≈ 132 µM)	50 (≈ 132 µM)	–
COc1ccc(/C=C/C(=O)c2ccc(-n3cccc3)cc2)cc1	12.5 (≈ 41.2 µM)	25 (≈ 82.4 µM)	–
Cc1ccc(-c2cc(-c3ccc(-n4cccc4)cc3)on2)cc1	12.5 (≈ 41.6 µM)	25 (≈ 83.2 µM)	–
Cc1ccc(C)n1-c1ccccc1NC(=S)Nc1ccc(F)cc1	0.8 (≈ 2.36 µM)	0.8 (≈ 2.36 µM)	–
CC(C)c1ccc(/C=C/C(=O)c2ccc(-n3cccc3)cc2)cc1	12.5 (≈ 39.6 µM)	12.5 (≈ 39.6 µM)	–
Clc1ccc(-c2cc(-c3ccc(-n4cccc4)cc3)on2)cc1	25 (≈ 77.9 µM)	25 (≈ 77.9 µM)	–
c1coc(-c2cc(-c3ccc(-n4cccc4)cc3)on2)c1	25 (≈ 90.5 µM)	50 (≈ 181 µM)	–
O=C(/C=C/c1cccc(Br)c1)c1ccc(-n2cccc2)cc1	25 (≈ 71 µM)	50 (≈ 142 µM)	–
O=C(/C=C/c1ccccc1O)c1ccc(-n2cccc2)cc1	50 (≈ 173 µM)	50 (≈ 173 µM)	–
Cc1ccc(C)n1-c1ccccc1NC(=S)Nc1ccc([N+](=O)[O-])cc1	0.4 (≈ 1.09 µM)	0.2 (≈ 0.546 µM)	–
